Assay results reported in ChEMBL document CHEMBL1157729, “Structure-activity relationship and mechanism of action studies of manzamine analogues for the control of neuroinflammation and cerebral infections” (J Med Chem, 2010).
≈ marks a conversion by molar mass, not a printed value. Calls of active or inactive are those of the source. The calls are words filed in the database; no cut-off is given here.

How the values were obtained:
[1] = Selectivity index, ratio of IC50 for african green monkey (Cercopithecus aethiops) Vero cells to IC50 for chloroquine-sensitive Plasmodium falciparum; assay type: toxicity, cell-based
[2] = system: Mycobacterium tuberculosis; assay: Antimycobacterial activity against Mycobacterium tuberculosis; assay type: functional
[3] = Selectivity index, ratio of IC50 for african green monkey (Cercopithecus aethiops) Vero cells to IC50 for chloroquine-resistant Plasmodium falciparum W2; assay type: toxicity, cell-based
[4] = Antineuroinflammatory activity in LPS-stimulated rat neonatal microglia assessed as inhibition of PMA-induced superoxide anion production preincubated 15 mins prior to PMA challenge measured after 70 mins; assay type: functional, cell-based
[5] = Antineuroinflammatory activity in LPS-stimulated rat neonatal microglia assessed as inhibition of PMA-induced TXB2 production preincubated 15 mins prior to PMA challenge measured after 70 mins; assay type: functional, cell-based
[6] = Antineuroinflammatory activity in LPS-stimulated rat neonatal microglia assessed as drug level causing 50% PMA-induced LDH release preincubated 15 mins prior to PMA challenge measured after 70 mins; assay type: functional
Method in brief: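 Neonatal rat microglia (2 × 10^5/well) primed with E. coli LPS 0.3 ng/mL for 17 h at 35.9 °C, washed with HBSS, given compound (0.01–10 μM) or DMSO 15 min, then PMA 1 μM; LDH read spectrophotometrically after 70 min; LDH50 relative to Triton X-100 (0.1%) release; duplicates.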

Plasmodium berghei [7] = assay: Antiplasmodial activity against Plasmodium berghei NK65 infected in Swiss Webster mice (Mus musculus) assessed as suppression of parasitaemia at 10 mg/kg, intraperitoneally administered 1 day after infection for 3 days measured after 5 days post infection relative to control; assay type: functional; settings: route intraperitoneal
Plasmodium berghei [8] = assay: Antiplasmodial activity against Plasmodium berghei NK65 infected in Swiss Webster mice (Mus musculus) assessed as suppression of parasitaemia at 10 mg/kg, intraperitoneally administered 1 day after infection for 3 days measured after 7 days post infection relative to control; assay type: functional; settings: route intraperitoneal
Plasmodium berghei [9] = assay: Antiplasmodial activity against Plasmodium berghei NK65 infected in Swiss Webster mice (Mus musculus) assessed as survivability at 10 mg/kg, intraperitoneally administered 1 day after infection for 3 days measured after 28 days post infection; assay type: functional, organism-based; design: dose 10 mg/kg
Plasmodium berghei [10] = assay: Antiplasmodial activity against Plasmodium berghei NK65 infected in Swiss Webster mice (Mus musculus) at 10 mg/kg, intraperitoneally administered 1 day after infection for 3 days; assay type: functional; settings: route intraperitoneal
Plasmodium berghei [11] = assay: Antiplasmodial activity against Plasmodium berghei NK65 infected in Swiss Webster mice (Mus musculus) assessed as parasitaemia cure at 10 mg/kg, intraperitoneally administered 1 day after infection measured after 28 days post infection; assay type: functional
Plasmodium berghei [12] = assay: Toxicity in Plasmodium berghei NK65 infected Swiss Webster mice (Mus musculus) assessed as weight loss at 10 mg/kg, intraperitoneally administered 1 day after infection measured after 28 days post infection; assay type: organism-based; design: dose 10 mg/kg, route intraperitoneal; settings: in vivo, ip, 672 h
Tubulin (Sus scrofa) [13] = molecular target: T1, Tubulin (Sus scrofa) (UniProt P02554+P02550); assay: Inhibition of pig brain tubulin polymerization up to 30 mins by turbidimetry
Tubulin (Sus scrofa) [14] = molecular target: T1, Tubulin (Sus scrofa); assay: Inhibition of pig brain tubulin polymerization after 30 to 60 mins in presence of GTP and glutamate by turbidimetry
Plasmodium falciparum [15] = assay: Antiplasmodial activity against chloroquine-sensitive Plasmodium falciparum D6 after 72 hrs by LDH assay; assay type: functional, organism-based; settings: Plasmodium falciparum, D6, 72 h; read-out: IC50
Plasmodium falciparum [16] = assay: Antiplasmodial activity against chloroquine-resistant Plasmodium falciparum W2 after 72 hrs by LDH assay; assay type: functional, organism-based; settings: Plasmodium falciparum, W2, 72 h; read-out: IC50
Vero [17] = assay: Cytotoxicity against african green monkey Vero cells after 48 hrs by neutral red assay; assay type: cell-based; settings: chlorocebus sabaeus
Method in brief: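 Vero cells seeded at 25,000/well and grown 24 h, then exposed to serially diluted samples for 48 h. Viable cells measured by neutral red assay, with doxorubicin as positive control. IC50 taken from dose-response curves.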

[18] = system: Mycobacterium tuberculosis; assay: Antimycobacterial activity against Mycobacterium tuberculosis H37Rv; assay type: functional, organism-based
Candida albicans = assay: Antifungal activity against Candida albicans ATCC 90028; assay type: functional, organism-based
Method in brief: (§1)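 Broth microdilution per modified CLSI method; samples serially diluted in 20% DMSO/saline, tested in duplicate; inocula set by OD630 of suspensions in incubation broth; growth read at 630 nm before and after incubation; amphotericin B drug control.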

Cryptococcus neoformans = assay: Antifungal activity against Cryptococcus neoformans ATCC 90113; assay type: functional, organism-based; method in brief: as §1
[19] = system: Mycobacterium intracellulare; assay: Antimycobacterial activity against Mycobacterium intracellular ATCC 23068; assay type: functional, organism-based
Method in brief: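 Modified Franzblau method; samples serially diluted in 20% DMSO/saline, tested in duplicate; inoculum set by OD630; fluorescence read at 544ex/590em before and after incubation; ciprofloxacin drug control.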

HeLa [20] = assay: Cytotoxicity against human HeLa cells after 48 hrs by trypan blue exclusion assay; assay type: functional
HeLa [21] = assay: Cell cycle arrest in human HeLa cells assessed as increase in G0/G1 phase accumulation at 5 uM after 24 hrs by FACS analysis; assay type: functional
HeLa [22] = assay: Cell cycle arrest in human HeLa cells assessed as increase in G0/G1 phase accumulation at 10 uM after 24 hrs by FACS analysis; assay type: functional
HeLa [23] = assay: Cell cycle arrest in human HeLa cells assessed as increase in G0/G1 phase accumulation at 20 uM after 24 hrs by FACS analysis; assay type: functional
HeLa [24] = assay: Cell cycle arrest in human HeLa cells assessed as increase in S phase accumulation at 3 uM after 24 hrs by FACS analysis; assay type: functional
HeLa [25] = assay: Cell cycle arrest in human HeLa cells assessed as increase in S phase accumulation at 5 uM after 24 hrs by FACS analysis; assay type: functional
HeLa [26] = assay: Cell cycle arrest in human HeLa cells assessed as increase in S phase accumulation at 10 uM after 24 hrs by FACS analysis; assay type: functional
HeLa [27] = assay: Cell cycle arrest in human HeLa cells assessed as increase in G0/G1 phase accumulation at 3 uM after 24 hrs by FACS analysis; assay type: functional
HeLa [28] = assay: Cell cycle arrest in human HeLa cells assessed as increase in S phase accumulation at 20 uM after 24 hrs by FACS analysis; assay type: functional
HeLa [29] = assay: Cell cycle arrest in human HeLa cells assessed as decrease in G2/M phase accumulation at 3 uM after 24 hrs by FACS analysis; assay type: functional; design: scale not given: the % may be the effect or the level left
HeLa [30] = assay: Cell cycle arrest in human HeLa cells assessed as decrease in G2/M phase accumulation at 5 uM after 24 hrs by FACS analysis; assay type: functional; design: scale not given: the % may be the effect or the level left
HeLa [31] = assay: Cell cycle arrest in human HeLa cells assessed as decrease in G2/M phase accumulation at 10 uM after 24 hrs by FACS analysis; assay type: functional; design: scale not given: the % may be the effect or the level left
HeLa [32] = assay: Cell cycle arrest in human HeLa cells assessed as decrease in G2/M phase accumulation at 20 uM after 24 hrs by FACS analysis; assay type: functional; design: scale not given: the % may be the effect or the level left
Vero [33] = assay: Cytotoxicity against african green monkey Vero cells up to 4.6 ug/mL after 48 hrs by neutral red assay; assay type: cell-based; settings: chlorocebus sabaeus
Method in brief: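 Vero cells were seeded at 25,000 cells/well and incubated for 24 h, then exposed to serially diluted samples for 48 h. Viable cells were counted by Neutral Red assay, with doxorubicin as positive control. IC50 was taken from dose-response curves.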

[34] = Cytotoxicity against LPS-stimulated rat neonatal microglia assessed as LDH release
Method in brief: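 Rat neonatal microglia (2×10^5/well) primed with E. coli LPS (0.3 ng/mL) for 17 h at 35.9 °C. Washed into HBSS, given compound (0.01-10 μM) or DMSO for 15 min, then PMA (1 μM) for 70 min, in duplicate. LDH release read spectrophotometrically. LDH50 is the concentration giving 50% of the LDH release seen with 0.1% Triton X-100.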

T1 sequence (P02550 whole entry, looked up): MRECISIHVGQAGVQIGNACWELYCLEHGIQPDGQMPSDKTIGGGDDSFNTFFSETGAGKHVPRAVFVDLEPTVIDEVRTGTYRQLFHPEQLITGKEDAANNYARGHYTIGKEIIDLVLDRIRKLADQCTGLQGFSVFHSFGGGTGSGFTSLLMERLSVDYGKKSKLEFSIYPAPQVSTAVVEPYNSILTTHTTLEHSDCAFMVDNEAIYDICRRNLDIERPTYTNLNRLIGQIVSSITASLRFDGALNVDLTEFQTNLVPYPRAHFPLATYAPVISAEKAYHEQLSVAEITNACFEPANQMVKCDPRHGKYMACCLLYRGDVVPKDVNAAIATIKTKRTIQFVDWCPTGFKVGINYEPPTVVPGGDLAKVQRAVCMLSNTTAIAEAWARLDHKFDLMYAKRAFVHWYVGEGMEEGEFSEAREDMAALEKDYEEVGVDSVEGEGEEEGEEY
T1 sequence (P02554 whole entry, looked up): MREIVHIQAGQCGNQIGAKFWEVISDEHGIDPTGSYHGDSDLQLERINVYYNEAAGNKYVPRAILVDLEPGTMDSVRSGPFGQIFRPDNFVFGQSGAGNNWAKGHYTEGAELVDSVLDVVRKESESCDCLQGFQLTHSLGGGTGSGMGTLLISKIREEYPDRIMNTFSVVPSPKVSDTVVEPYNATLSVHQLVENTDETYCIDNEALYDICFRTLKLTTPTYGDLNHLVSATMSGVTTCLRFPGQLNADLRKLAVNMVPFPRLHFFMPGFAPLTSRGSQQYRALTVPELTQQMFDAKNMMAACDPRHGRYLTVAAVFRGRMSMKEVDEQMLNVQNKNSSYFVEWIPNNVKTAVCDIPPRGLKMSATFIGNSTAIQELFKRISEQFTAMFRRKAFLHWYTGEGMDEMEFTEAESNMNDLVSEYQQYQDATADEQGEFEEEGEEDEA

SMILES: Oc1cccc2c1[nH]c1c(C3=C[C@@]4(O)CC/C=C\CCCCN5CC[C@@H]3[C@]3(CC6/C=C\CCCCN6[C@H]34)C5)nccc12 (stereo not given in full)
- Ratio IC50 [1]: 180
- MIC [2]: 0.91 µg/mL (≈ 1.61 µM)
- selectivity ratio ([3]; Vero cells, read-out: Ratio IC50): 25
- Ratio IC50 ([3]; vero): 140
- IC50 [4]: > 10000 nM
- IC50 [5]: 500 nM
- Activity [6]: >10 µM
- Activity (Plasmodium berghei [7]): 100%
- Activity (Plasmodium berghei [8]): 100%
- Activity (Plasmodium berghei [9]): Active
- MST (Plasmodium berghei [10]): > 28 days
- Activity (Plasmodium berghei [11]; route intraperitoneal): 80%
- Activity (Plasmodium berghei [12]): Toxic

SMILES: O[C@]12C=C(c3nccc4c3[nH]c3ccccc34)[C@@H]3CCN(CCCC/C=C\CC1)C[C@@]31C[C@@H]3/C=C\CCCCN3[C@H]12
- inhibition (Plasmodium berghei [9]): inactive
- inhibition (Plasmodium berghei [11]): inactive
- inhibition (Tubulin (Sus scrofa) [13]): inactive
- inhibition (Tubulin (Sus scrofa) [14]): inactive

SMILES: CC(C)Cn1c2ccccc2c2ccnc(C3=C[C@@]4(O)CC/C=C\CCCCN5CC[C@@H]3[C@]3(C[C@@H]6/C=C\CCCCN6[C@H]34)C5)c21 [9-N-ISOBUTYLMANZAMINE A]
- IC50 (Plasmodium falciparum [15]): 0.039 µg/mL (≈ 0.0645 µM)
- IC50 (Plasmodium falciparum [16]): 0.078 µg/mL (≈ 0.129 µM)
- IC50 (Vero [17]): 0.4 µg/mL (≈ 0.661 µM)
- MIC [18]: 4.6 µg/mL (≈ 7.6 µM)
- IC50 (Candida albicans): 10 µg/mL (≈ 16.5 µM)
- IC50 (Cryptococcus neoformans): 3 µg/mL (≈ 4.96 µM)
- IC50 [19]: 1 µg/mL (≈ 1.65 µM)
- IC50 [4]: 5700 nM
- IC50 [5]: > 10000 nM
- Activity [6]: >10 µM
- Activity (HeLa [20]): >30 µg/mL
- Activity (HeLa [21]): 54.9%
- Activity (HeLa [22]): 51.1%
- Activity (HeLa [23]): 52.3%
- Activity (HeLa [24]): 16.6%
- Activity (HeLa [25]): 16.4%
- Activity (HeLa [26]): 19.5%
- Activity (HeLa [27]): 54.2%
- Activity (HeLa [28]): 19.1%
- Activity (HeLa [29]): 19.2%
- Activity (HeLa [30]): 17.8%
- Activity (HeLa [31]): 17%
- Activity (HeLa [32]): 17.4%

SMILES: O[C@]12C=C(C3NCCc4c3[nH]c3ccccc43)[C@@H]3CCN(CCCC/C=C\CC1)C[C@@]31C[C@@H]3/C=C\CCCCN3[C@H]12 (stereo not given in full) [MANZAMINE D]
- IC50 (Plasmodium falciparum [15]): 0.09 µg/mL (≈ 0.163 µM)
- IC50 (Plasmodium falciparum [16]): 0.088 µg/mL (≈ 0.159 µM)
- Activity (Vero [33]): Non-toxic
- IC50 (Candida albicans): 15 µg/mL (≈ 27.1 µM)
- IC50 (Cryptococcus neoformans): 0.8 µg/mL (≈ 1.45 µM)
- IC50 [19]: 0.1 µg/mL (≈ 0.181 µM)
- IC50 [4]: 2450 nM
- IC50 [5]: 2100 nM
- Activity [6]: 1 µM
- Activity [34]: Toxic
